# PAFAH2 inh – PAFAH2 enzyme inhibitors, primary screen, biochemical, fluorescence polarization, human. 340,000 compounds, 0.99% hits. recombinant PAFAH2, FP-rhodamine activity probe. inhibition, % at 3.39 µM;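 active = inhibition above the mean over all tested compounds plus 3 SD, cut at about 30% in these data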;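 note: inhibitors block probe labeling of enzyme so polarization drops; 0% = enzyme with DMSO and 100% = wells lacking PAFAH2 protein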
# PAFAH1B3 inh – PAFAH1B3 enzyme inhibitors, primary screen, biochemical, fluorescence polarization, human; recombinant PAFAH1B3, FP-rhodamine probe; inhibition, % at 3.39 µM; 340,000 compounds, 0.28% hits; AID 492972, 2010;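 active = inhibition above the screen-wide average of all tested compounds plus 3 SD, cut at about 25% in these data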;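 note: 0% = enzyme with DMSO only and 100% = wells lacking PAFAH1B3 protein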
# PAFAH1B2 FP inh – PAFAH1B2 enzyme inhibitors, primary screen, biochemical, fluorescence polarization, human; Platelet-activating factor acetylhydrolase IB subunit alpha2 (Homo sapiens), P68402; recombinant PAFAH1B2, FP-rhodamine activity probe; inhibition, % at 3.39 µM; 340,000 compounds, 1.2% hits;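 active = inhibition above the mean of all tested compounds plus 3 SD, cut at about 24% in these data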;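 note: 0% = enzyme with DMSO and 100% = wells lacking PAFAH1B2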
# Target sequence (P68402 whole entry, looked up): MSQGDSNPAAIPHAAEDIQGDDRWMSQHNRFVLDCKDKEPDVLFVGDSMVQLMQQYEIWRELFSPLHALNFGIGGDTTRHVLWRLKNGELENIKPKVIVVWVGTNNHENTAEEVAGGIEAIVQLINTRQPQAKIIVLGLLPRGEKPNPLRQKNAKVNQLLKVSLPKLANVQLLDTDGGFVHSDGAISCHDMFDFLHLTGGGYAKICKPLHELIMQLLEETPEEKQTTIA
# TDP2 absorb – human TDP2 enzyme inhibitors, primary screen, biochemical, epi absorbance, recombinant enzyme. T5PNP hydrolysis, p-nitrophenol absorbance 415 nm. inhibition, % at 12.8 µM. Tyrosyl-DNA phosphodiesterase 2 (Homo sapiens), O95551. 370,000 compounds, 0.34% hits;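 active = inhibition above the mean of all tested compounds plus 3 SD, set per campaign, cut at about 25% in these data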;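 note: 0% = DMSO with enzyme and 100% = buffer with substrate but no TDP2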
# Target sequence (O95551 whole entry, looked up): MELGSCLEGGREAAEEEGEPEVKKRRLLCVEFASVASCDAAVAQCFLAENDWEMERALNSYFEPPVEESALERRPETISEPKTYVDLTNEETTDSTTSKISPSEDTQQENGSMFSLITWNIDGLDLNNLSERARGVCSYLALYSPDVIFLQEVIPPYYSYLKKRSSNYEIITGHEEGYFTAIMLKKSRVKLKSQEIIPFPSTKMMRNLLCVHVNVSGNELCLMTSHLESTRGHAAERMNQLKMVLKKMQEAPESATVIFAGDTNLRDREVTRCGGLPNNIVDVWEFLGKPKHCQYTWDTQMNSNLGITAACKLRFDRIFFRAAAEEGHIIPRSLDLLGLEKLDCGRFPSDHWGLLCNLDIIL
#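 test system = human TDP2 enzyme | input = TDP2 enzyme at 120 nM final | medium = 50 mM Tris-HCl pH 7.5 with Mg2+, KCl, DTT, BSA | also added = T5PNP substrate, 5 mM | times = 2 h at 37 °C | technique = epi absorbance | benchmarks = high control without enzyme, low control DMSO plus TDP2 | replication = each compound tested once, singlicate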
# Apaf1 inhib – inhibitors of human Apaf-1 apoptosome, primary screen, biochemical, DEVD-Rh110 fluorescence, uHTS; Apoptotic protease-activating factor 1 (Homo sapiens), O14727; reconstituted apoptosome caspase-3 activity; inhibition, % at 20 µM; 330,000 compounds, 0.71% hits; active = inhibition of at least 40% at 20 µM;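 note: plate controls were DMSO wells for no effect and DEVD-CHO caspase inhibitor wells for full effect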
#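 System: reconstituted apoptosome with Apaf-1, cytochrome c, caspase-9, procaspase-3, dATP; Signal: Rh110 fluorescence intensity; Schedule: 30 min compound preincubation, 50 min activation, room temperature; Reagent: cytochrome c trigger plus (Z-DEVD)2-Rh110 caspase-3 substrate.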
# Apaf-1 inh conf2 – Apaf-1 inhibitors, single-dose retest, confirmation, biochemical, fluorescence, DEVD-Rh110, 20 µM; inhibition, % at 20 µM; 1,800 compounds, 25% hits; shares compounds with Apaf1 inhib; reconstituted apoptosome, caspase-3 DEVD-Rh110 fluorescence;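 active = mean inhibition of at least 40% at 20 µM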;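 note: plate controls were DMSO wells for no effect and DEVD-CHO caspase inhibitor control wells for full effect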
# Rh110 quench – Rh110 fluorescence interference by putative Apaf-1 inhibitors, confirmation, artefact control for Apaf-1 inhibitor project, biochemical, 20 µM. shares compounds with Apaf1 inhib. quenched caspase reaction. activation (fluorescence interference), % at 20 µM. 1,800 tested, under 10 active;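 active = signal rise of 40% or more at 20 µM, treated as a fluorescence artifact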
# Fluor interf inh – fluorescence interference of Apaf-1 inhibitor hits, dose response, artefact control for Apaf-1 inhibitor project; shares compounds with Apaf1 inhib; AID 588538, 2011; 460 tested, under 10 active; IC50, µM; fluorescence interference counterscreen, Apaf-1 assay format; call rule not given here
# The depositor's hits bear a star; · = no result shown; ! = not confirmed by another sample. A selection: hits, their analogues and other compounds. The true share with any hit is near 2.3%.
SMILES,PAFAH2 inh,PAFAH1B3 inh,PAFAH1B2 FP inh,TDP2 absorb,Apaf1 inhib,Apaf-1 inh conf2,Rh110 quench,others
CCCC1=Nc2cc(C(=O)NCCCOCC)ccc2Sc2ccccc21,5,4,11,-4,45*,3,-1,
Cc1ccc(-n2c(O)c(/C=N/Nc3ccc(S(=O)(=O)N4CCOCC4)cc3[N+](=O)[O-])c3ccccc3c2=O)c(C)c1,34*,18,64*,5,51*,31,6,
Cc1cc(=O)n(-c2ccc3ccccc3n2)[nH]1,3,14,7,5,86*,4,4,
Cc1ccc(/C=N/NC(=O)C(C)NC(=O)c2ccccc2)cc1 (stereo not drawn),3,0,1,-5,41*,8,-6,
COC(=O)[C@@]12CCCCC3=C1N(CCC3)C(=O)[C@H]2CC(=O)NCc1ccc(C)o1,·,·,·,7,·,·,·,
CCN(CC)S(=O)(=O)c1cccc(NC(=O)COC(=O)C2COc3ccccc3O2)c1 (stereo not drawn),2,0,4,9,-2,·,·,
COc1cccc(Cn2c(N)c(C#N)c3nc4ccccc4nc32)c1OC,-5,14,5,-8,92*,11,8,
CC(C)[n+]1ccn(C2=C([O-])c3ccccc3C(=O)/C2=N\S(=O)(=O)c2ccccc2)c1,2,17,12,20,46*,68*,3,Fluor interf inh=>100
COC(CNC(=O)[C@H](Cc1c[nH]c2ccccc12)NC1(C(=O)NC(c2ccccc2)c2ccccc2)CCCCC1)OC,·,·,·,-4,·,·,·,
Cc1ccc(F)cc1C(=O)N(Cc1ccccn1)CC1CCCO1 (stereo not drawn),·,·,·,3,·,·,·,
O=S(=O)(c1ccccc1)N1CCC(=NO)CC1,10,10,8,5,2,·,·,
COc1cc(Cn2c(N)c(C#N)c3nc4ccccc4nc32)cc(OC)c1,11,2,0,-12,58*,18,4,
O=C(Nc1ccc2c(c1)Cc1ccccc1-2)NC1CCCCN(Cc2cccc(Cl)c2)C1=O (stereo not drawn),·,·,·,5,·,·,·,
COc1ccc(C[C@H]2CN3C(=NC[C@H]3Cc3ccccc3)N2CCNC(=O)c2ccc(C)c(Br)c2)cc1,1,-4,2,·,43*,41*,11,Fluor interf inh=>100
COC(=O)[C@]12C[C@H](CC(=O)NCc3cccc(C(F)(F)F)c3)C(=O)N(Cc3ccco3)C1=C[C@H](C1CCCC1)O[C@@H]2C,·,·,·,-13,·,·,·,
COc1cccc2c1C(=O)c1ccc3ccccc3c1C2=O,20,3,8,·,72*,9,4,
O=C(N[C@@H](Cc1cccnc1)C(=O)N1CCC[C@H]1C(=O)NCCc1ccccc1Cl)c1ccccc1,·,·,·,2,·,·,·,
COC(=O)C1=C(C)N(Cc2cccc(C(F)(F)F)c2)C(=NCc2ccc(OC)cc2)NC1c1ccc(F)cc1 (stereo not drawn),·,·,·,5,·,·,·,
CC(=O)Nc1ccc(S(=O)(=O)NC2=C(N3CCN(C)CC3)C(=O)c3ccccc3C2=O)cc1,6,6,5,24,60*,46*,7,Fluor interf inh=>100
CCOC(=O)N1CCN(S(=O)(=O)c2ccc(NC(C)=O)cc2)CC1,0,-2,3,5,-1,·,·,
CN(C)c1cc(N/N=C\c2ccccc2)nc(N(C)C)n1,-1,8,-3,4,95*,89*,7,Fluor interf inh=>100
CC[C@@H](C)[C@@H]1CN([C@@H](C)CN2CCC[C@H]2CN2C(N)=NC[C@@H]2Cc2ccccc2)C(=N)N1CCCC1CCCC1,12,1,3,-5,62*,2,-2,
c1cc2c3c(cccc3c1)NC1(CCCCCC1)N2,0,-1,-5,15,49*,57*,-4,Fluor interf inh=>100
COc1ccc(C(=O)OCCN2CCN(C3CN(Cc4cn(Cc5cccc(C)c5)nn4)S(=O)(=O)C3)CC2)cc1OC (stereo not drawn),·,·,·,8,·,·,·,
O=C1Nc2ccccc2Nc2ccc([N+](=O)[O-])cc21,-1,13,0,-4,43*,33,2,
SMILES,PAFAH2 inh,PAFAH1B3 inh,PAFAH1B2 FP inh,TDP2 absorb,Apaf1 inhib,Apaf-1 inh conf2,Rh110 quench,others
Nc1c(C(=O)NCc2ccc3c(c2)OCO3)c2nc3ccccc3nc2n1CCCN1CCOCC1,4,14,1,-5,90*,44*,10,Fluor interf inh=>100
CC(=O)[C@]1(O)Cc2c(O)c3c(c(O)c2[C@@H](O[C@H]2C[C@H](N)[C@H](O)[C@H](C)O2)C1)C(=O)c1ccccc1C3=O,·,·,·,·,47*,15,-32,
Cc1ccc(C(=O)c2c(C)oc3c2C(=O)C(=O)c2ccccc2-3)cc1,13,7,4,·,88*,73*,5,Fluor interf inh=>100
O=C(Cc1cc(=O)[nH][nH]1)N/N=C/c1c(Cl)cccc1Cl,1,-1,0,10,64*!,5,-2,
Cc1cc(C)c2nc(N(CCN(C)C)C(=O)c3ccc(S(=O)(=O)N(C)CC4CCCO4)cc3)sc2c1 (stereo not drawn),-8,3,5,13,49*,10,7,
CCCCCCCCCCC[N+](C)(C)CC/C=C1/c2ccccc2Sc2ccc(Cl)cc21,4,6,5,·,75*,88*,28,Fluor interf inh=>100
O=C(NCCc1ccccc1Cl)[C@@H]1CCCN1C(=O)[C@H](Cc1cccnc1)NC(=O)N1CCOCC1,·,·,·,2,·,·,·,
CCOC(=O)c1c(S(=O)(=O)NCC(=O)Nc2ccccc2OC)c(C)n(C)c1C,0,0,0,4,-6,·,·,
CCCCN(C)c1c2c(nc3ncnn13)CCCC2,·,·,·,-5,·,·,·,
CCCCCCCCN1C(=O)[C@@H](CC(=O)NCc2cccs2)C[C@@]2(C(=O)OC)C1=C[C@H](COCc1ccccc1)O[C@@H]2C,·,·,·,-7,·,·,·,
O=C(NCCOc1nc(N2CCCCC2)nc(N2CCCCC2)n1)Nc1ccccc1,-4,7,-4,-11,41*,15,11,
COc1ccc(C[C@H]2CN3C(=NC[C@@H]3Cc3ccc(O)cc3)N2CCNC(=O)c2ccc(C)c(Br)c2)cc1,-4,5,-2,1,33,·,·,
COc1ccc(-n2c(SCC(=O)NC3CCCCCC3)nnc2-c2ccncc2)cc1,·,·,·,8,·,·,·,
COc1ccc(Cn2c(=S)[nH]c3ccsc3c2=O)cc1,-7,13,1,2,13,·,·,
COCCCNC(=O)C[C@@H]1C(=O)N(CCc2ccc(Cl)cc2)C2=CCCCC[C@]21C(=O)OC,·,·,·,-3,·,·,·,
